# From PubChem
# XiGFP reactiv: activators of inactive X chromosome reactivation, primary screen, imaging, XiGFP fibroblasts, GFP high-content imaging, set 2 | XiGFP mouse fibroblasts, % GFP-positive cells imaging, 3 d; cells co-treated with 5-aza-dC sensitizer; scaled so ellipticine positive control = 100% | activation, % at 7.58 µM | 0.055% of 360,000 active;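 active = mean normalized replicate activation at least 10% and every replicate at or above 10%; inconclusive = only one of the two criteria met; inactive = mean below 10% and not all replicates reach 10%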;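 also: 0% = median of on-plate neutral control wells and 100% = ellipticine 6 µM median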
#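 System: XiGFP fibroblasts, SV40-immortalized. Medium: DMEM plus 5-aza-dC sensitizer. Doses: single point. Timing: 3 d treatment, 15 min room-temperature fixation. Control set: ellipticine 6 µM.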
# Myeloid diff 2: induction of myeloid progenitor differentiation, primary screen, cell-based, flow cytometry, MLPCN library; AID 624256, 2012; calls only at 10 µM; ER-HoxA9 myeloid progenitors, lysozyme-GFP differentiation; 1% of 360,000 active;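 active = normalized GFP-positive differentiation at or above the plate's own cutoff, the solvent-only control mean plus 3 SD; inconclusive = no clear call, values can overlap the other calls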;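 also: cells exposed to compound for four days before flow analysis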
# ABCB6 inh 2: ABCB6 transporter inhibitors, primary screen, K562-ABCB6 cells, flow cytometry, MLPCN library. K562-ABCB6 porphyrin accumulation, 1 h; hits give low values. fluorescence ratio to DMSO, % at 10 µM. 0.19% of 360,000 active;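 active = fluorescence ratio to DMSO below 75%, the collection mean minus 3 SD; inconclusive = too few cells collected in the well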;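 also: signal is porphyrin accumulated inside mitochondria; 100% equals median channel fluorescence of DMSO control wells; lower ratio means ABCB6 inhibition with less porphyrin fluorescence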
# Target sequence (Q9NP58 whole entry, looked up): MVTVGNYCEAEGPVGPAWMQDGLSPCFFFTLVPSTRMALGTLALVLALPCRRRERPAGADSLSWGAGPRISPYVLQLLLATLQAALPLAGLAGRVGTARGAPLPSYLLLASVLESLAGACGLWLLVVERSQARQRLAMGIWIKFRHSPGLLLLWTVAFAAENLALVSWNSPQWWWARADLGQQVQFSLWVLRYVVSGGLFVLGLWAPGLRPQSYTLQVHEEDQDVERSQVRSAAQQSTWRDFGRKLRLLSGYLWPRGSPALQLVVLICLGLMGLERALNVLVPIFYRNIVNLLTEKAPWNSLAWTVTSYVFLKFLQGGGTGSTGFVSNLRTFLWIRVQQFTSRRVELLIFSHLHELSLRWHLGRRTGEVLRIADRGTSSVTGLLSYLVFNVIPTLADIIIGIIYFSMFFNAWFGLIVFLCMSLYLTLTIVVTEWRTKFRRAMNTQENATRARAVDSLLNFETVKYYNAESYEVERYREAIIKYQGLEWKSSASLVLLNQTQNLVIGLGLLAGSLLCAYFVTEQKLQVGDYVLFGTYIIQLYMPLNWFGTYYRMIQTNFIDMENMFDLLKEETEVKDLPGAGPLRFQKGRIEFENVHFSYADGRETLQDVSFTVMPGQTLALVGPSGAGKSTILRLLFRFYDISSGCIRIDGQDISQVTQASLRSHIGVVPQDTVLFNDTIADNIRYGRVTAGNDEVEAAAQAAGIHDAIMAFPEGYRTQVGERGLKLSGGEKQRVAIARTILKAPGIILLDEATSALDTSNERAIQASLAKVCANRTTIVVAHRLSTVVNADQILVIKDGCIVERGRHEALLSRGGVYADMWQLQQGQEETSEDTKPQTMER
# * = called active by the depositor; i = inactive; ? = inconclusive; · = no result shown; + = active, no number. This is one part of a sample in which hits are shown more often than they occur.
SMILES,XiGFP reactiv,Myeloid diff 2,ABCB6 inh 2
CC(C)CC(O)(CC(C)C)C(=O)NNc1ccccc1,·,i,108
COC(=O)Nc1ccc2c(c1)N(C(=O)CCCl)c1ccccc1S2,·,+,133
Cc1ccc(O)c(C=Nc2cc(C)ccc2O)c1,·,+,102
CO[C@H]1CC[C@@H]2CCN(C)C(=O)[C@H](C)[C@@H](OC)CN(C)C(=O)c3cc(C#N)ccc3OC[C@H]1O2,0,·,·
COc1ccccc1-c1cn(CC[C@@H]2CC[C@@H](NC(=O)c3cnccn3)[C@H](CO)O2)nn1,0,·,·
C[C@H](CO)N1C[C@H](C)[C@H](CN(C)S(=O)(=O)c2ccc(Cl)cc2)Oc2ccc(NS(=O)(=O)c3ccccc3)cc2CC1=O,0,·,·
COCCCNC1=C(Cl)C(=O)c2ccccc2C1=O,1,i,98
C[C@@H]1CCCCO[C@H](CN(C)CC2CCCCC2)[C@H](C)CN([C@H](C)CO)C(=O)c2cc(NC(=O)Nc3ccccc3)ccc2O1,0,·,·
Cc1noc(C)c1NC(=O)N(C)C[C@@H]1Oc2c(NC(=O)c3ccc(-c4nccs4)cc3)cccc2C(=O)N([C@@H](C)CO)C[C@@H]1C,0,·,·
COc1ccc2c(C)cc(SCc3c(C)noc3C)nc2c1,·,+,103
Cn1c(C(=O)NCCCN2CCN(c3ccc(F)cc3)CC2)cc2c(=O)n(C)c3ccccc3c21,0,?,104
Cc1noc(C)c1NC(=O)Nc1ccc2c(c1)CC(=O)N([C@@H](C)CO)C[C@@H](C)[C@H](CN(C)C)O2,-1,·,·
C=C(C)COc1ccc2oc(C)c(C(=O)OCCOC)c2c1,·,i,67*
C[C@H]1CN([C@@H](C)CO)C(=O)c2cc(NC(=O)C3CCCCC3)ccc2O[C@H]1CN(C)CC1CC1,-1,·,·
CCOC(=O)/C(C#N)=C\c1ccc(N2CCN(C/C=C/c3ccccc3)CC2)cc1,0,+,140
COc1cc(-c2c(-c3cc(OC)c(OC)c(OC)c3)noc2C)ccc1F,0,·,·
COc1ccc(F)cc1C1=CC(=O)C[C@H](c2ccc3c(c2)OCO3)C1,0,+,101
C[C@@H]1CN([C@H](C)CO)S(=O)(=O)c2ccc(-c3cncnc3)cc2O[C@@H]1CN(C)Cc1cccnc1,1,·,·
C[C@@H]1CN([C@@H](C)CO)C(=O)CCCn2cc(nn2)CO[C@@H]1CN(C)C(=O)Cc1ccccc1,0,·,·
N=c1n(Cc2ccccc2)c2ccccc2n1CC(O)c1ccco1 (stereo not given),·,+,133
O=C(O)COc1ccccc1C(Nc1cccnc1)c1cc(Cl)c2cccnc2c1O (stereo not given),·,i,105
C[C@H]1CN([C@@H](C)CO)C(=O)Cc2cc(NC(=O)Nc3cccc4ccccc34)ccc2O[C@@H]1CN(C)C(=O)Nc1ccc2c(c1)OCO2,0,·,·
CCCN(CCC)C(=O)CSc1nc2n[nH]c(C)c2c(=N)n1-c1ccc(OCC)cc1,·,i,98
O=C([C@H]1[C@H](CO)[C@H]2Cn3c(ccc(-c4ccccc4)c3=O)[C@@H]1N2CCC(F)(F)F)N1CCOCC1,0,·,·
C[C@H](CO)N1C[C@H](C)[C@H](CN(C)C(=O)Nc2ccccc2)OCCCC[C@H](C)Oc2ccc(NS(=O)(=O)c3cn(C)cn3)cc2C1=O,0,·,·
SMILES,XiGFP reactiv,Myeloid diff 2,ABCB6 inh 2
CCCNC(=O)C[C@@H]1C[C@@H]2c3cc(NS(=O)(=O)c4ccc(F)cc4)ccc3O[C@@H]2[C@@H](CO)O1,0,·,·
CCOc1ccc(-c2nc3n(c(=O)c2C#N)CCCS3)cc1,·,+,94
CO[C@@H]1CN(C)C(=O)c2cc(NC(C)=O)ccc2OC[C@@H](C)N(C(=O)c2cnccn2)C[C@H]1C,0,·,·
C#CCSc1nnc(-c2c[nH]c3ccccc23)n1C,0,+,98
O=S(=O)(c1ccc2c(c1)C(=NO)c1cc(S(=O)(=O)N3CCCCC3)ccc1-2)N1CCCCC1,·,i,72*
COc1ccc(-c2cnc3c(NC=O)cc(-c4ccc(S(C)(=O)=O)cc4)cn23)cc1OC,0,·,92
COc1ccc(NC(=O)N(C)C[C@H]2OCCCC[C@@H](C)Oc3ccc(NS(=O)(=O)c4ccc(OC)cc4)cc3C(=O)N([C@@H](C)CO)C[C@@H]2C)cc1,1,·,·
C[C@H](CO)N1C[C@H](C)[C@H](CN(C)C(=O)C2CC2)Oc2cc(C#CCN(C)C)ccc2S1(=O)=O,-1,·,·
CCCNC(=O)N1CC2(C1)CN(C(=O)c1ccncc1)[C@@H](CO)c1[nH]c3cc(OC)ccc3c12,0,·,·
O=C(NC(=S)Nc1ccccc1C(=O)O)c1cncc(Br)c1,0,i,98
CCC(=O)N1CC[C@H]2[C@@H]1c1cc(-c3ccccc3F)ccc1N(C)[C@H]2CO,0,·,·
Cc1ccc(S(=O)(=O)Nc2ccc3c4c(cccc24)CC3)c(C)c1,·,+,91
Cc1noc(C)c1NC(=O)N(C)C[C@H]1OCCCC[C@@H](C)Oc2ccc(NS(=O)(=O)c3cn(C)cn3)cc2C(=O)N([C@H](C)CO)C[C@H]1C,0,·,·
O=C(CCc1nnc(Cc2c[nH]c3ccccc23)o1)NCCC1CCCCO1 (stereo not given),0,+,95
O=C(Cc1nc2ccccc2[nH]c1=O)c1ccccc1,0,+,447
O=C(O)c1ccc(COc2ccccc2C=C2C(=O)c3ccccc3C2=O)cc1,?,+,107
CC1Nc2ncnc(N3CCc4ccccc4C3)c2N(Cc2ccc(Cl)cc2)C1=O (stereo not given),·,i,105
Cc1ccnc(N/C=C(\C#N)c2nc(-c3cccc(Br)c3)cs2)c1,·,+,220
O=C(C1CCC(=O)N(C2CCCC2)C1)N1CCC(Oc2cccc(F)c2)CC1 (stereo not given),0,+,99
O=C(O)CCN1C(=O)/C(=C2\C(=O)N(Cc3ccccc3Cl)c3ccccc32)SC1=S,0,+,95
COc1ccc2c3c(n(C)c2c1)[C@@H](CO)N(C(C)=O)CC31CCN(C(=O)NC(C)C)CC1,0,·,·
C[C@@H]1CN([C@@H](C)CO)C(=O)c2cc(/C=C/c3ccccc3)cnc2O[C@@H]1CN(C)C(=O)Nc1ccc(C(F)(F)F)cc1,-1,·,·
C[C@@H]1CCCCO[C@@H](CN(C)C(=O)Nc2ccccc2)[C@H](C)CN([C@H](C)CO)C(=O)c2cc(NC(=O)NC3CCCCC3)ccc2O1,0,·,·
COc1ccccc1C#Cc1ccc2c(c1)O[C@H](CN(C)Cc1cncnc1)[C@@H](C)CN([C@H](C)CO)S2(=O)=O,26*,·,·
CO[C@H](CN(C)C(=O)c1ccccc1F)[C@@H](C)CN([C@H](C)CO)S(=O)(=O)c1ccc(F)cc1,0,·,·
COc1ccc(CN(C)C[C@H]2Oc3ccc(NC(=O)NC(C)C)cc3CC(=O)N([C@H](C)CO)C[C@H]2C)cc1,0,·,·
CC1=C(C(=O)N(C)C)CC(CC(=O)NCCCN(C)C)C(=O)N1Cc1ccc(C(C)(C)C)cc1 (stereo not given),0,i,101
COCC(=O)Nc1ccc2c(c1)[C@H]1C[C@@H](CC(=O)NCCc3ccccc3)O[C@@H](CO)[C@H]1O2,0,·,·
O=c1cc(-c2ccccc2[N+](=O)[O-])oc2ccccc12,0,+,98
